Consider 2 compounds from ChEMBL document CHEMBL4422663, “Suppression of Tumor Growth and Metastases by Targeted Intervention in Urokinase Activity with Cyclic Peptides” (J Med Chem, 2019).

The target in data set [1] is Urokinase-type plasminogen activator (Mus musculus) (UniProt P06869). As to the kind of experiment: Inhibition of the intrinsic peri-cellular uPA in mouse CT26 cells assessed as reduction in cell invasion at 100 uM […] by transwell assay. It counts as cell-based. The method in brief: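 CT-26 cells, 2×10^5 per Matrigel-coated Transwell top chamber in serum-free DMEM with peptide; 10% serum medium below. After 24 h, invaded underside cells stained with 0.1% crystal violet, eluted in 33% acetic acid, read at A570 and normalized to untreated (100%). Triplicates. The legend gives a 0.1–100 μM dose range, with IC50 derived from the dose-response.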
Urokinase-type plasminogen activator (Mus musculus), sequence (P06869 21-178 limits assumed): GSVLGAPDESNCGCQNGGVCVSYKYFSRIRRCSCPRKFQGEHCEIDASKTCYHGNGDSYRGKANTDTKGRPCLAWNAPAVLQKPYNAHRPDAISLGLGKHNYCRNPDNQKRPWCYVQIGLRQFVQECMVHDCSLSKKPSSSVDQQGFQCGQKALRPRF
Urokinase-type plasminogen activator (Mus musculus), sequence (P06869 180-433 limits assumed): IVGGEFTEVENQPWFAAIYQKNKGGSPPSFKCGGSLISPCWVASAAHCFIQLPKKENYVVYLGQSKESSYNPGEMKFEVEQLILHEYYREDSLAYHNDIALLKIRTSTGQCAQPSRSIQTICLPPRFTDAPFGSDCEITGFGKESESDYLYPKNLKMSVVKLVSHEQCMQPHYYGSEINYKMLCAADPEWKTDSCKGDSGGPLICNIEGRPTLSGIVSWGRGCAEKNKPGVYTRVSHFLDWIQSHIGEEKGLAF

A further data set deals with MCF7. The experiment in a line: Anti-invasive activity in human MCF7 cells at 100 uM measured every hour by transwell assay. It counts as functional, cell-based.
A further data set has as its system CT26. The experiment in a line: Cytotoxicity against mouse CT26 cells at 100 uM. The class given is cell-based. To be noted: ct26, 100 µM.
The target in data set [2] is Urokinase-type plasminogen activator (Mus musculus) (UniProt P06869). As to the kind of experiment: Inhibition of the intrinsic peri-cellular uPA in mouse CT26 cells assessed as reduction in cell migration at 100 uM measured every hour by wound healing assay relative to control. It counts as cell-based.
The nature of data set [3]: Drug level in blood of mouse LLC allografted in mouse at 100 mg/kg, ip. The class given is ADME, organism-based. To be noted: in vivo, read-out: Drug uptake.
Data set [4] relates to Lewis lung carcinoma cell line. As to the kind of experiment: Antitumor activity against mouse LLC allografted in C57Bl6/N mouse assessed as inhibition olf tumor growth at 200 mg/kg/day, ip. The class given is functional. As to conditions: read-out: TGI.
Data set [5] relates to Lewis lung carcinoma cell line. As to the kind of experiment: Antimetastatic activity against mouse LLC allografted in mouse assessed as reduction in tumor nodule numbers at 100 mg/kg, ip. More on the design: scale not given: the % may be the effect or the level left. The class given is functional.

SMILES strings stand for the structures. The source made the active and inactive calls. The rule behind the calls is not given here. Positions of bridges follow the written chain, without caps; N, C: chain ends. Residues, ends and D or L forms follow the SMILES beside them.

`CC[C@H](C)[C@@H]1NC(=O)[C@H](Cc2ccc(O)cc2)NC(=O)[C@H](C)NC(=O)[C@H](CO)NC(=O)[C@H](Cc2ccc(O)cc2)NC(=O)[C@H](C)NC(=O)[C@@H]2CCCN2C(=O)[C@@H](N)CSSC[C@@H](C(=O)O)NC(=O)CNC1=O` (H-CPAYSAYIGC-OH; disulfide 1-10): the inhibition entry in data set [1] and in data set [2] was “inactive” each time. For the same compound, the result in the data set with MCF7 was inactive. For the same compound, in the data set with CT26, the Activity result is on record as “Non-Toxic”.
Take `N=C(N)c1ccc(CNC(=O)[C@H](CO)NC(=O)[C@@H](CO)NS(=O)(=O)Cc2ccccc2)cc1`: the concentration in data set [3] was 1010 µM. Also, in data set [4], the inhibition in vivo at 200 mg/kg/day amounted to 43%. For the same compound, in data set [5], the Activity worked out at 41.5%.
